Measured values gathered from unrelated publications.
Compare with care: the assays were run in different laboratories.
Effect on: metabolic stability

| SMILES | host | sample | concentration | time | pH | quantity | value |
| --- | --- | --- | --- | --- | --- | --- | --- |
| Cc1cc(C)nc(Nc2ncc(C(=O)NCCc3c(C)[nH]c4ccccc34)cn2)c1 | mouse | liver microsomes | 1 µM | – | – | microsomal CLint | 148 µL/min/mg |
| Cc1ccc(F)c2cc(C(=O)N[C@@H]3CCC[C@H](N4CC[C@H](N(C)S(C)(=O)=O)C4)C3)[nH]c12 | mouse | hepatocytes | 0.5 µM | 1 h | – | scaled CLint | 721 mL/min/kg |
| NC(=O)[C@@H]1CC(F)(F)CN1C(=O)c1ccc(N2CC(F)(F)C2)c(OCC2CC2)n1 | mouse | hepatocytes | – | – | – | hepatocyte CLint | 59 µL/min/10⁶ cells |
| C[C@H]1COCCN1c1nc(NCc2cccnc2C(F)(F)F)c2cccnc2n1 | mouse | hepatocytes | – | – | – | hepatocyte CLint | 8.9 µL/min/10⁶ cells |
| Cc1ncc2n1-c1ccc(Cl)cc1C(c1ccccc1F)=NC2 | male CD-1 mouse | liver microsomes | 1 µM | – | – | microsomal CLint | > 250 µL/min/mg |
| Cc1nc([C@@](C)(CC2CC2)NC(=O)c2cc(OCC(F)(F)F)c(C3CC3)cn2)no1 | mouse | hepatocytes | – | – | – | hepatocyte CLint | 27 µL/min/10⁶ cells |
| Cc1nc2c(=O)n(C)c(=O)nc-2n(C)n1 | mouse | liver microsomes | – | – | – | microsomal CLint | < 7.4 µL/min/mg |
| Cc1cc(Cl)c(Cl)cc1NC(=O)c1ccc(N2CCNCC2)c(C#N)c1 | CD-1 mouse | liver microsomes | 1 µM | 1 h | pH 7.4 | scaled CLint | 29 mL/min/kg |
